APJ ag: agonists of human APJ apelin receptor; 0.11% of 330,000 active; activation, % at 20 µM; P35414; CHO-K1 APJ PathHunter beta-arrestin, luminescence; 0% DMSO wells, 100% apelin;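 active = activation more than six SD over the plate average, tested at 20 µM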
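Assay system: CHO-K1 APJ beta-arrestin complementation cell line / Compound: single test compound dose, 20 µM final, 1% DMSO / Times: overnight seeding, 90 min compound at 25 °C, 1 h detection / Technique: beta-gal luminescence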
APJ antag: antagonists of human APJ apelin receptor | inhibition, % at 20 µM | CHO-K1 APJ beta-arrestin complementation, luminescence | 0.32% of 330,000 active | P35414;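 active = inhibition above about 40% at 20 µM, limit read from the data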;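 note: cells challenged with 10 nM apelin-13 agonist together with compound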
EBI2 antag: EBI2 (human) antagonism | EBI2 beta-arrestin recruitment, luminescence, 7a,25-OHC stimulated | AID 651636 | P32249 | inhibition, % at 5 µM | 0.81% of 360,000 active; in the data active = inhibition above about 38%;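 note: enzyme fragment complementation signal reports receptor beta-arrestin coupling in cells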
CCR6 antagonist: blocks CCL20-driven beta-arrestin recruitment at human CCR6; 0.49% of 340,000 active; inhibition, % at 20 µM; CHO-K1 CCR6 PathHunter beta-arrestin, luminescence, CCL20-stimulated;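 active = compounds whose inhibition of the agonist-driven luminescence signal at 20 µM reaches about 50%, limit read from the data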;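 note: cells stimulated with CCL20 at 14 nM final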
Target sequence (P51684 whole entry, looked up): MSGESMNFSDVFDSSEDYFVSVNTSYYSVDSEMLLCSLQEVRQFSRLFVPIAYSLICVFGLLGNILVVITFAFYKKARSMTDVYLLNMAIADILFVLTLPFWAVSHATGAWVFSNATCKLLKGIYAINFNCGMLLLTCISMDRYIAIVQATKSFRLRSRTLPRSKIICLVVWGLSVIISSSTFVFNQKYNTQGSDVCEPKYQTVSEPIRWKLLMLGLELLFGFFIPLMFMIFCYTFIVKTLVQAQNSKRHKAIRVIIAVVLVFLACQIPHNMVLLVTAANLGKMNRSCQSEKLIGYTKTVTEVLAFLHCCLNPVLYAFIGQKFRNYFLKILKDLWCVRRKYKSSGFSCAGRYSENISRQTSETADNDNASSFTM
CXCR6 block: blocks human CXCR6 beta-arrestin recruitment. CHO-K1 PathHunter CXCR6 beta-arrestin, luminescence. O00574. inhibition, % at 20 µM. 0.36% of 360,000 active; in the data active = inhibition above about 34%, passing the limit was not always enough;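 note: antagonist mode with CXCL16 agonist at 10 nM final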
EBI2 conf: EBI2 (human) antagonism, single concentration confirmation; shares compounds with EBI2 antag; EBI2 beta-arrestin luminescence, 7a,25-OHC antagonism; inhibition, % at 5 µM; 29% of 2,400 active; AID 651997;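 active = inhibition of at least 50%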
EBI2 agonist: EBI2 agonism counter-screen | shares compounds with EBI2 antag | EBI2-expressing cells, agonist mode, luminescence, 60 min; 0% vehicle, 100% 7α,25-dihydroxycholesterol control | activation, % at 5 µM | 2,400 tested, under 10 active | AID 652000;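 active = activation of at least 50%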
bGal cs: counter-screen for EBI2 antagonists: E. coli beta-galactosidase inhibition; shares compounds with EBI2 antag; purified beta-galactosidase, luminescent Galacton Star, 15 min; inhibition, % at 5 µM; 1% of 2,400 active; AID 652176;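 active = replicate-average signal at least 3 plate SD below neutral wells, shown as high inhibition, flagging enzyme-inhibiting false positives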;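 note: higher means stronger loss of beta-gal luminescence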
Numbers stand for hits; 0 = inactive; - = no result given. Hits are enriched below; roughly 1.5% of the tested compounds scored in any of these assays.

SMILES	APJ ag	APJ antag	EBI2 antag	CCR6 antagonist	CXCR6 block	EBI2 conf	EBI2 agonist	bGal cs
COc1ccc([C@H]2CC(=O)C=C(c3ccc(Cl)c(F)c3)C2)cc1	0	0	50.8	0	0	52.4	0	0
O=c1[nH]c(CN2CCN(S(=O)(=O)c3ccc4ccccc4c3)CC2)nc2ccccc12	0	0	53	0	0	0	0	0
COc1cc(/C=C2/C(=O)NN(c3ccc(Cl)cc3)C2=O)cc(Br)c1O	0	0	0	0	0	-	-	-
O=C(/C=C/c1ccc(F)cc1)NCCC1=CCCCC1	0	0	54.6	0	0	0	0	0
CCOC(=O)C1(C)CCCN1C(=O)c1ccc(N(C)C)cc1 (stereo unspecified)	-	-	0	-	0	-	-	-
CCOc1ccc(C2NC(=O)NC(C)=C2C(=O)OCc2ccccc2)cc1 (stereo unspecified)	0	0	0	0	0	-	-	-
COc1ccc(C(C(=O)NC2CCCCC2)N(C(=O)c2snc(C(N)=O)c2N)c2ccc(OC)cc2OC)cc1 (stereo unspecified)	0	0	70.0	0	0	73.0	0	0
COc1ccc(-c2cn(Cc3ccc4c(c3)C(=O)c3ccccc3C4=O)nn2)cc1	0	0	0	0	0	-	-	-
CCc1nc2ccc(C(=O)NCCOc3ccc(OC)cc3)cn2c1N(C)Cc1ccc(OC)cc1	-	-	62	-	0	0	0	0
O=C(Nc1ccc(Oc2ccccc2)nc1)C1CCCCN1Cc1ccc(O)cc1 (stereo unspecified)	0	0	86	-	0	55	0	0
Cc1cccc(N(C(=O)c2snc(C(N)=O)c2N)C(C(=O)NC2CCCC2)c2ccncc2)c1 (stereo unspecified)	0	0	0	0	0	-	-	-
Cc1ccc(OCC(=O)N2CCN(C(=O)c3ccc([N+](=O)[O-])cc3)CC2)cc1	0	0	83	0	0	58	0	0
COc1ccccc1N1CCN(C(=O)c2cc3c(s2)-c2ccccc2OC3)CC1	0	0	85	0	0	82	0	0
COc1cccc(C2=CC(=O)C[C@H](c3ccc(Cl)cc3)C2)c1OC	0	0	62.1	0	0	0	0	0
Cc1ccc2oc(=O)n(CCCOc3ccccc3C)c2c1	0	0	44	0	0	0	0	0
O=C(CSc1cccc(C(F)(F)F)c1)N1CCN(S(=O)(=O)c2ccccc2)CC1	0	0	0	0	0	-	-	-
Cc1ccc(S(=O)(=O)Nc2ccccc2-c2ccccc2NS(=O)(=O)c2ccc(C)cc2)cc1	0	0	0	0	0	-	-	-
Clc1cccc(CN2CCc3c([nH]c4ccccc34)C2)c1	0	0	0	0	0	-	-	-
COc1cc(OC)cc(-c2c(-c3cccs3)c3cc(-c4ccc5c(c4)OCCO5)ccc3n2C)c1	0	0	0	0	0	-	-	-
CN1C2C=C3C(C#N)=C(N)C(C#N)(C#N)C(c4ccc(Br)cc4)C3C1CC2 (stereo unspecified)	0	0	51.3	0	0	58.9	0	0
Cc1ccc2c(c1)N(CC(=O)OCC(=O)NCc1ccccc1)C(=O)CO2	0	0	0	0	0	-	-	-
CCOC(=O)c1c(NC(=O)COC(=O)Cn2cnc3c2c(=O)n(C)c(=O)n3C)sc(C)c1CC	0	0	0	0	0	-	-	-
O=C(COc1ccc(Cl)cc1)NCCSCc1cccc(Cl)c1	0	0	66	0	0	0	0	0
COc1ccc(C2=CC(=O)C[C@H](c3ccc(Cl)cc3)C2)cn1	0	0	49.6	0	0	0	0	0
N#Cc1ccc(C(=O)Nc2ccc3ccccc3c2)cc1	0	0	59.6	0	0	51.2	0	0
Cc1cccc(N(C(=O)c2snc(C(N)=O)c2N)C(C(=O)NC2CCCC2)c2ccc(C)o2)c1 (stereo unspecified)	0	0	51.1	0	0	56.3	0	0
COc1ccc([C@H]2CC(=O)C=C(c3ccc(OC)nc3)C2)cc1	0	0	0	0	0	-	-	-
CCNC(=O)C1(C)CCCN(C(=O)c2ccnc(Cl)c2)C1 (stereo unspecified)	-	-	0	-	0	-	-	-

Screening results deposited in PubChem BioAssay by Sanford-Burnham Center for Chemical Genomics.
